MIC data for 2 compounds are collected here from ChEMBL document CHEMBL1275556, “High prevalence of plasmid-mediated quinolone resistance genes qnr and aac(6')-Ib-cr in clinical isolates of Enterobacteriaceae from nine teaching hospitals in China” (2008).

Test [1] relates to Citrobacter freundii. As to the kind of experiment: Antimicrobial activity against aac(6')-Ib-cr-positive Citrobacter freundii PU55T harboring wild-type GyrA, ParC, GyrB and qnrA genes by agar dilution method. Background: In agar dilution, organisms are placed on agar that contains the substance at set levels.
In test [2] the test system is Klebsiella pneumoniae. As to the kind of experiment: Antimicrobial activity against aac(6')-Ib-cr-negative Klebsiella pneumoniae SY22 harboring GyrA S83I, ParC S80I mutant, wild-type GyrB and qnrS genes by agar dilution method. The class given is functional. The method in brief: (§1)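 MICs were determined by the CLSI agar dilution method (M7-A7) and interpreted against CLSI M100-S17 breakpoints.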

Test [3] deals with Klebsiella pneumoniae. Put plainly: Antimicrobial activity against aac(6')-Ib-cr-negative Klebsiella pneumoniae SY22 harboring GyrA S83I, ParC S80I mutant, wild-type GyrB and qnrS genes by agar dilution method in presence of clavulanic acid. The class given is functional. The method in brief: (§2)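 MICs were determined by CLSI agar dilution (M7-A7) and interpreted by CLSI M100-S17 breakpoints. The curator's line names the β-lactamase inhibitor added.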

The test system of test [4] is Citrobacter freundii. As to the kind of experiment: Antimicrobial activity against aac(6')-Ib-cr-positive Citrobacter freundii TJ15 harboring GyrA T83I, ParC S80I mutant, wild-type GyrB, qnrB genes by agar dilution method. The class given is functional. Summed up:
as §1

Test [5] deals with Citrobacter freundii. Put plainly: Antimicrobial activity against aac(6')-Ib-cr-positive Citrobacter freundii TJ15 harboring GyrA T83I, ParC S80I mutant, wild-type GyrB, qnrB genes by agar dilution method in presence of clavulanic acid. The class given is functional. The method in brief:
as §2

Test [6] deals with Enterobacter cloacae. As to the kind of experiment: Antimicrobial activity against aac(6')-Ib-cr-negative Enterobacter cloacae WH42 harboring wild-type GyrA, ParC, GyrB and qnrA genes by agar dilution method. The class given is functional.
Test [7] deals with Enterobacter cloacae. Put plainly: Antimicrobial activity against aac(6')-Ib-cr-negative Enterobacter cloacae WH42T harboring qnrA gene by agar dilution method. Type of test: functional.
Test [8] concerns Klebsiella pneumoniae. As to the kind of experiment: Antimicrobial activity against aac(6')-Ib-cr-positive Klebsiella pneumoniae WH99T harboring qnrB gene by agar dilution method in presence of clavulanic acid. Type of test: functional. Summed up:
(§3)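 Transconjugants came from conjugation of qnr and/or aac(6')-Ib-cr-carrying donors with azide-resistant E. coli J53. […] MICs were determined by CLSI agar dilution (M7-A7) and interpreted by M100-S17.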

For test [9], the system named is Escherichia coli. As to the kind of experiment: Antimicrobial activity against Escherichia coli J53 harboring wild-type GyrA, ParC, GyrB genes by agar dilution method in presence of beta-lactamase inhibitor clavulanic acid. The class given is functional. The method in brief: as §2
Test [10] relates to Escherichia coli. Put plainly: Antimicrobial activity against aac(6')-Ib-cr-negative Escherichia coli PU12 harboring GyrA S83L mutant, wild-type GyrB, ParC and qnrS genes by agar dilution method. The class given is functional. Summed up:
as §1

Test [11] has as its system Escherichia coli. Put plainly: Antimicrobial activity against aac(6')-Ib-cr-negative Escherichia coli PU12 harboring GyrA S83L mutant, wild-type GyrB, ParC and qnrS genes by agar dilution method in presence of clavulanic acid. Type of test: functional. Summed up: as §2
Test [12] concerns Escherichia coli. As to the kind of experiment: Antimicrobial activity against aac(6')-Ib-cr-positive Escherichia coli FJ3 harboring GyrA S83L, ParC S80R mutant, wild-type GyrB and qnrB genes by agar dilution method in presence of clavulanic acid. Type of test: functional. The method in brief: as §2
The subject of test [13] is Enterobacter cloacae. Put plainly: Antimicrobial activity against aac(6')-Ib-cr-negative Enterobacter cloacae FJ61T harboring qnrS gene by agar dilution method in presence of clavulanic acid. The class given is functional. The method in brief: as §3
The test system of test [14] is Enterobacter cloacae. As to the kind of experiment: Antimicrobial activity against aac(6')-Ib-cr-negative Enterobacter cloacae FJ67 harboring […] and qnrS genes by agar dilution method. Type of test: functional.
The test system of test [15] is Enterobacter cloacae. Put plainly: Antimicrobial activity against aac(6')-Ib-cr-negative Enterobacter cloacae FJ67 harboring […] and qnrS genes by agar dilution method in presence of clavulanic acid. The class given is functional. The method in brief:
as §1

The subject of test [16] is Klebsiella pneumoniae. Put plainly: Antimicrobial activity against aac(6')-Ib-cr-positive Klebsiella pneumoniae GZ40 harboring GyrA S83I, ParC S80I mutant, wild-type GyrB and qnrB genes by agar dilution method. The class given is functional. Summed up: as §1
For test [17], the system named is Klebsiella pneumoniae. As to the kind of experiment: Antimicrobial activity against aac(6')-Ib-cr-positive Klebsiella pneumoniae GZ40T harboring qnrB gene by agar dilution method.
The subject of test [18] is Enterobacter cloacae. Put plainly: Antimicrobial activity against aac(6')-Ib-cr-negative Enterobacter cloacae GZ47T harboring qnrB gene by agar dilution method in presence of clavulanic acid. Type of test: functional. Summed up:
as §1

For test [19], the system named is Enterobacter cloacae. Put plainly: Antimicrobial activity against aac(6')-Ib-cr-negative Enterobacter cloacae GZ51T harboring qnrA gene by agar dilution method. Type of test: functional.
For test [20], the system named is Citrobacter freundii. Put plainly: Antimicrobial activity against aac(6')-Ib-cr-positive Citrobacter freundii JN1 harboring GyrA T83I, ParC S80I mutant, wild-type GyrB and qnrA genes by agar dilution method in presence of clavulanic acid. The class given is functional. Summed up:
as §1

The subject of test [21] is Citrobacter freundii. Put plainly: Antimicrobial activity against aac(6')-Ib-cr-positive Citrobacter freundii JN1T by agar dilution method. Type of test: functional. The method in brief: as §1
Test [22] deals with Klebsiella pneumoniae. Put plainly: Antimicrobial activity against aac(6')-Ib-cr-positive Klebsiella pneumoniae JN132T harboring qnrB gene by agar dilution method. The class given is functional. The method in brief: (§4)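 Transconjugants were made by conjugating a qnr/aac(6')-Ib-cr donor with azide-resistant E. coli J53. Selection used Trypticase soy agar with sodium azide 150 µg/ml and sulfamethoxazole 180 µg/ml. […] MICs were read by CLSI agar dilution (M7-A7) and interpreted per M100-S17.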

For test [23], the system named is Klebsiella pneumoniae. As to the kind of experiment: Antimicrobial activity against aac(6')-Ib-cr-positive Klebsiella pneumoniae JN41T harboring qnrB gene by agar dilution method. Type of test: functional. The method in brief:
as §4

For test [24], the system named is Citrobacter freundii. As to the kind of experiment: Antimicrobial activity against aac(6')-Ib-cr-negative Citrobacter freundii JN64 harboring GyrA T83I, wild-type ParC, GyrB and qnrA genes by agar dilution method. Type of test: functional. Summed up:
as §1

The subject of test [25] is Citrobacter freundii. As to the kind of experiment: Antimicrobial activity against aac(6')-Ib-cr-positive Citrobacter freundii JS33 harboring GyrA T83I mutant, wild-type ParC, GyrB, qnrA and qnrB genes by agar dilution method in presence of clavulanic acid. The class given is functional. The method in brief: as §2
Test [26] concerns Citrobacter freundii. As to the kind of experiment: Antimicrobial activity against aac(6')-Ib-cr-positive Citrobacter freundii JS33T harboring qnrA gene by agar dilution method. Type of test: functional. The method in brief: as §1
Test [27] has as its system Citrobacter freundii. As to the kind of experiment: Antimicrobial activity against aac(6')-Ib-cr-positive Citrobacter freundii JS33T harboring qnrA gene by agar dilution method in presence of clavulanic acid. The class given is functional. The method in brief:
as §3

For test [28], the system named is Citrobacter freundii. Put plainly: Antimicrobial activity against aac(6')-Ib-cr-positive Citrobacter freundii PU55 harboring GyrA T83I, ParC S80I mutant, wild-type GyrB, qnrA genes by agar dilution method in presence of Tazobactam. Type of test: functional. The method in brief:
as §2

Test [29] deals with Enterobacter cloacae. As to the kind of experiment: Antimicrobial activity against aac(6')-Ib-cr-negative Enterobacter cloacae FJ67 harboring […] and qnrS genes by agar dilution method in presence of Tazobactam. The class given is functional. The method in brief: as §1
For test [30], the system named is Klebsiella pneumoniae. As to the kind of experiment: Antimicrobial activity against aac(6')-Ib-cr-positive Klebsiella pneumoniae JN132 harboring GyrA S83I, ParC S80I mutant, wild-type GyrB and qnrB genes by agar dilution method in presence of Tazobactam. The class given is functional. Summed up:
(§5)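 MICs measured by CLSI agar dilution (M7-A7) and interpreted against CLSI M100-S17 breakpoints. Strains were clinical Enterobacteriaceae isolates or the azide-resistant E. coli J53 recipient.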

Test [31] deals with Klebsiella pneumoniae. As to the kind of experiment: Antimicrobial activity against aac(6')-Ib-cr-positive Klebsiella pneumoniae JN41 harboring GyrA S83I, ParC S80I mutant, wild-type GyrB and qnrB genes by agar dilution method in presence of Tazobactam. The class given is functional. Summed up:
as §5

Test [32] deals with Citrobacter freundii. As to the kind of experiment: Antimicrobial activity against aac(6')-Ib-cr-negative Citrobacter freundii JN64T harboring qnrA gene by agar dilution method in presence of Tazobactam. The class given is functional. The method in brief: as §1

The structures appear in SMILES notation. In brackets after ≈: the same amount, converted by molar mass.

Usually MIC stands for the least concentration at which growth counts as inhibited. With `CO/N=C(\C(=O)N[C@@H]1C(=O)N2C(C(=O)O)=C(COC(C)=O)CS[C@H]12)c1csc(N)n1` [CEFOTAXIME], the MIC in the test on Citrobacter freundii [1] was found to be 0.064 mg/L (≈ 0.141 µM); with Klebsiella pneumoniae [2], 2 mg/L (≈ 4.39 µM); with Klebsiella pneumoniae [3] it was 0.064 mg/L; in the test with Citrobacter freundii [4], 1 mg/L (≈ 2.2 µM); with Citrobacter freundii [5], 16 mg/L; in the test on Enterobacter cloacae [6] it was 256 mg/L (≈ 562 µM). Also, the MIC with Enterobacter cloacae [7] stood at 8 mg/L (≈ 17.6 µM); in the test on Klebsiella pneumoniae [8], 0.064 mg/L; in the test with Escherichia coli [9], 0.032 mg/L; with Escherichia coli [10], 16 mg/L (≈ 35.1 µM); in the test on Escherichia coli [11], 0.032 mg/L; with Escherichia coli [12] it was 0.032 mg/L. Besides, the MIC is 0.032 mg/L in the test with Enterobacter cloacae [13]; 256 mg/L (≈ 562 µM) against Enterobacter cloacae [14]; 0.25 mg/L in the test on Enterobacter cloacae [15]; more than 256 mg/L with Klebsiella pneumoniae [16]; 0.032 mg/L (≈ 0.0703 µM) against Klebsiella pneumoniae [17]; 0.5 mg/L with Enterobacter cloacae [18]. Further, the MIC against Enterobacter cloacae [19] worked out at 32 mg/L (≈ 70.3 µM); in the test with Citrobacter freundii [20] it was 128 mg/L; against Citrobacter freundii [21], 8 mg/L (≈ 17.6 µM); with Klebsiella pneumoniae [22], 32 mg/L (≈ 70.3 µM); in the test with Klebsiella pneumoniae [23], 16 mg/L (≈ 35.1 µM); in the test with Citrobacter freundii [24], 256 mg/L (≈ 562 µM). The results for the minimum inhibitory concentration (MIC) in the test on Citrobacter freundii [25], against Citrobacter freundii [26] and in the test with Citrobacter freundii [27] were 64 mg/L, 0.125 mg/L (≈ 0.274 µM) and 0.032 mg/L, respectively.
With `CCN1CCN(C(=O)N[C@@H](C(=O)N[C@@H]2C(=O)N3[C@@H]2SC(C)(C)[C@@H]3C(=O)O)c2ccccc2)C(=O)C1=O` [PIPERACILLIN], the MIC in the test with Citrobacter freundii [28] is 64 mg/L; in the test on Enterobacter cloacae [29], 1 mg/L; in the test on Klebsiella pneumoniae [30] it was 4 mg/L; in the test on Klebsiella pneumoniae [31] it was 4 mg/L; in the test on Citrobacter freundii [32], 4 mg/L.
